Consider two molecules from ChEMBL document CHEMBL4043282, “Discovery of the First Potent, Selective, and Orally Bioavailable Signal Peptide Peptidase-Like 2a (SPPL2a) Inhibitor Displaying Pronounced Immunomodulatory Effects In Vivo” (J Med Chem, 2018).

Calls of active or inactive are those of the source. No cut-off for these calls is given here.

As a reminder, the IC50 is the concentration needed to halve the response being measured. In general, inhibition refers to the drop in the measured response relative to a control, in per cent. Broadly, the clearance is the rate of elimination divided by the concentration. Higher therefore signals efficient removal. The term half-life denotes the time in which the quantity being followed falls by half.

In series [1] the test system is Mus musculus. The experiment in a line: Dose normalized drug uptake in Balb/c mouse at 5 mg/kg, iv by LC/MS/MS analysis. Format: ADME, organism-based. To be noted: in vivo.
Series [2] has as its target T1, Signal peptide peptidase-like 2B (Homo sapiens, UniProt Q8TCT7).
T1 sequence (Q8TCT7 whole entry): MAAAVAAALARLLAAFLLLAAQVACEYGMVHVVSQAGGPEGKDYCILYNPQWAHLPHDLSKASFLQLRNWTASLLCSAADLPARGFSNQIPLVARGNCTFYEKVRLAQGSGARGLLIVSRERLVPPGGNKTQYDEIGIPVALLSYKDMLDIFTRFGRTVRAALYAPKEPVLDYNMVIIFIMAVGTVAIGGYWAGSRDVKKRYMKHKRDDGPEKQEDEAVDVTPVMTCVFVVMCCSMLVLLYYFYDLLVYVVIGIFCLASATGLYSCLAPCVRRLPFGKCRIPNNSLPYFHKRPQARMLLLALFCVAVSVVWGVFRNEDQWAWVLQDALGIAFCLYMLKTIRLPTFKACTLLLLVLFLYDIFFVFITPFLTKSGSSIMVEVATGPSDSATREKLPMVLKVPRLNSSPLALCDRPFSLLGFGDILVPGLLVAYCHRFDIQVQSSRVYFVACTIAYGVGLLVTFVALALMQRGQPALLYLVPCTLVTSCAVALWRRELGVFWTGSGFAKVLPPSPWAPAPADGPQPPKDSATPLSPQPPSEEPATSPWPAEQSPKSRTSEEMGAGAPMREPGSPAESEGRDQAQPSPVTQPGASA
The experiment in a line: Inhibition of human SPPL2b expressed in human U2OS cells using EGFP-labeled TNFalpha (1 to 76 residues) NTF as substrate after 24 hrs by Hoechst staining based high content imaging assay. Format: cell-based. Put shortly: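 Stable U-2 OS lines expressing human SPPL2a, SPPL2b or SPP constitutively (mouse SPPL2a line analogous, mouse TNFα(aa1-77)-NTF-EGFP-NLS) with doxycycline-inducible EGFP substrate. 3000 cells/well, 3−4 h, then 11-point inhibitor 100 μM to 1 nM, 0.9% DMSO, 5 μg/mL doxycycline, 24 h 37 °C. PFA fixed, Hoechst nuclei; nuclear minus cytoplasmic EGFP intensity; inhibition vs 0.5 μM reference and DMSO; IC50 by nonlinear regression.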

In series [3] the test system is Salmonella typhimurium. The experiment in a line: Genotoxicity in Salmonella typhimurium by Ames test. In kind it is toxicity. To be noted: salmonella enterica subsp. enterica serovar typhimurium. A general note: In the Ames test, an excess of revertant colonies over the control signals mutagenicity.
Series [4] has as its system Mus musculus. The series can be described thus: In vivo inhibition of SPPL2a in mouse assessed as accumulation of CD74/p8 in splenocyte lysate at 1 to 3 mg/kg administered via oral gavage as single dose measured 16 hrs post dose by Western blot method. Format: functional, organism-based. Put shortly: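 Mice gavaged in 0.5% MC:0.5% Tween or PEG:D5W 3:1. Spleens dissociated, red cells lysed with ACK, 1 × 10^6 cells lysed with protease inhibitors; 18 μg lysate on 10% gel, blotted, CD74 full length and p8 detected with rat anti-mouse CD74 In-1 and Alexa488 anti-rat IgG, LiCor scan; p8/full-length ratio expressed as percent of reference compound ratio.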

Series [5] deals with Mus musculus. The experiment in a line: Immunomodulatory activity in mouse assessed as reduction in transition T2 B cells in splenocyte at 3 to 30 mg/kg administered via oral gavage bid at 8 and 16 hrs dosing interval between first and second dose respectively for 11 days measured 16 hrs post last dose on day 12 by flow cytometry. Format: functional, organism-based. The method, boiled down:
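Mice gavaged with compound in 0.5% MC:0.5% Tween or PEG:D5W 3:1. Spleens dissociated in GentleMACS, filtered at 40 μm, ACK red-cell lysis, counted; 1 × 10^6 splenocytes stained 30 min on ice in HBSS/2% FBS/5 mM EDTA with antimouse panels for B-cell subsets (B220, CD21, CD23, IgM, IgD) or dendritic cells (PDCA1, CD11c, MHCII, lineage markers); analyzed on Fortessa flow cytometer.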

The subject of series [6] is Mus musculus. The series can be described thus: Immunomodulatory activity in mouse assessed as reduction in myloid dendritic cells in splenocyte administered via oral gavage bid at 8 and 16 hrs dosing interval between first and second dose respectively for 11 days measured 16 hrs post last dose on day 12 by B220 staining based flow cytometry. In kind it is functional, cell-based. (In flow cytometry, cells or beads pass a laser one at a time.)

In series [7] the test system is Plasma. The series can be described thus: Cmin in mouse plasma at 3 mg/kg, po bid administered at 8 and 16 hrs dosing interval between first and second dose respectively for 11 days measured predose on day 12 by LC/MS/MS analysis. Format: ADME, organism-based. As to conditions: in vivo, read-out: Cmin. Put shortly: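 Mice gavaged bid in 0.5% MC:0.5% Tween or PEG:D5W 3:1; trough sample taken before the morning dose; 50 μL retro-orbital blood into LiHep tubes, kept on ice, plasma separated at 2823g for 5 min, stored at −20 °C until analysis.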

The target of series [8] is T2, Signal peptide peptidase-like 2A (Mus musculus) (UniProt Q9JJF9).
T2 sequence (whole entry): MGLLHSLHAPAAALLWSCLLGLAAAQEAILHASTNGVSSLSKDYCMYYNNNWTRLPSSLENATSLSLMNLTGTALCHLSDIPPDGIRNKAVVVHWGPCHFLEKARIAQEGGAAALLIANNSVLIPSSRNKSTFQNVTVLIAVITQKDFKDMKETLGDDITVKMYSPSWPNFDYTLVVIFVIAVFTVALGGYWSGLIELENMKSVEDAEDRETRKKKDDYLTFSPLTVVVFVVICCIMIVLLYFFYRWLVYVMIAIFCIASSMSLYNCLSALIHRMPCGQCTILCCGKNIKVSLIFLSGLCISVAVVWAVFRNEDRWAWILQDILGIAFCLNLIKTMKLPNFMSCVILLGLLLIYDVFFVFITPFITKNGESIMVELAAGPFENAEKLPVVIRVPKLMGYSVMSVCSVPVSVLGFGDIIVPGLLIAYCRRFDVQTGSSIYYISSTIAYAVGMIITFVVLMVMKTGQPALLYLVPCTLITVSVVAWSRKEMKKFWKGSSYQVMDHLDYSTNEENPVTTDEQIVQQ
To be noted: 2 uM.

Series [9] is described as follows: Clearance in Sprague-Dawley rat at 1 mg/kg, iv by LC/MS/MS analysis. As to conditions: in vivo. In kind it is ADME, organism-based. Put shortly: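 Female Sprague−Dawley rats with femoral artery and vein catheters implanted 96−120 h beforehand; cassette dosing iv 1 mg/kg per compound in NMP/PEG200 (30:70); arterial blood into EDTA tubes at several times, frozen; LC-MS/MS vs standard curve with QCs within 70−130%; noncompartmental analysis.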

Series [10] is described as follows: Total plasma concentration in mouse at 100 mg/kg, po administered as single dose after 4 hrs by LC/MS/MS analysis. Format: ADME, organism-based.
Series [11] can be described thus: Stability in human liver microsomes at […] preincubated for 3 mins followed by NADPH addition measured after 1 hr in presence of GSH and [13C2-15N-glycine]-GSH by HPLC/MS method. Format: ADME, microsome. To be noted: read-out: Stability.
Series [12] concerns Mus musculus. The series can be described thus: In vivo inhibition of SPPL2a in mouse assessed as increase in CD74/p8 accumulation in splenocytes at 100 mg/kg, po administered as single dose measured after 4 hrs by Western blot method. In kind it is functional, organism-based.
Series [13] can be described thus: Half life in Balb/c mouse at 5 mg/kg, iv by LC/MS/MS analysis. Format: ADME, organism-based. To be noted: in vivo.

With `Cc1ncc(F)cc1NC(=O)C[C@H](C(=O)N[C@@H]1C(=O)N2CC3(CC3)CN2C(=O)c2ccccc21)C1CC1`, the Druguptake/dose in series [1] amounted to 264 nM. The IC50 in series [2] came out at 430 nM. In addition, the Activity result in [3] is “Non-Toxic”; in [6], “Dose-dependent effect”. The inhibition result in [4] was “inactive”. The outcome in series [5] was Active. Further, the concentration in series [7] worked out at 16 nM. In series [8], this molecule showed an inhibition of 50%.
As to `Cc1ccccc1NC(=O)C[C@@H](C)C(=O)N[C@@H]1C(=O)N2CCCN2Cc2ccccc21`, in series [9], the clearance worked out at 45 mL/min/kg. The molecule further yielded a concentration at 4 h in [10] of 2090 nM. In addition, in series [11], the remaining at 1 h was determined as 70.8%. In series [12], the outcome was Active. In series [13], this molecule gave a half-life of 42 min.
